Measured values of several laboratories.
Protocols differ between the studies behind these lines.
Cell line: T47D
Observed: cell growth or viability

| SMILES | test | conditions | quantity | value |
| --- | --- | --- | --- | --- |
| COc1cccc2c1C(=O)c1c(O)c3c(c(O)c1C2=O)C[C@@](O)(C(=O)CO)C[C@@H]3O[C@H]1C[C@H](N)[C@H](O)[C@H](C)O1 | MTT | 24 h | IC50 | 75.9 µM |
| C=C[C@]1(C)C=C2CC[C@H]3C(C)(C)CCC[C@]3(C)[C@H]2CC1 | MTT | 75 h | IC50 | 159 µM |
| Cc1nc(NC(=O)N2CCC[C@H]2C(N)=O)sc1-c1ccnc(C(C)(C)C(F)(F)F)c1 | ATP luminescence | 5 days | EC50 | 0.444 µM |
| COC(=O)c1cc(C(C)=NNc2nc(-c3ccc4c(c3)OCCCO4)cs2)ccc1O | MTT | 96 h | IC50 | 21.2 µM |
| CN(C)c1cccc2c(S(=O)(=O)NCCCCN=C=S)cccc12 | MTT | 24 h | IC50 | 21.1 µM |
| Cc1c(Cl)c(=O)oc2cc(OCCCCSC#N)ccc12 | SRB |  | GI50 | 24 µM |
| CS(=O)(=O)NCCCCN=C=S | MTT | 24 h | IC50 | 26.9 µM |
| COC(=O)c1cc(C(C)=NNc2nc(-c3ccc(C)cc3)cs2)ccc1O | MTT | 96 h | IC50 | 24.1 µM |
| N#CSCCCCOc1ccc2c(-c3ccccc3)cc(=O)oc2c1 | SRB |  | GI50 | 34 µM |
| C[C@H](Nc1ccc2c(c1)OCCn1cc(N3C(=O)OC[C@H]3C(F)F)nc1-2)C(N)=O | ATP luminescence | 5 days | EC50 | 0.0312 µM |
| COc1cccc2c1C(=O)c1c(O)c3c(c(O)c1C2=O)C[C@@](O)(C(=O)CO)C[C@@H]3O[C@H]1C[C@H](N)[C@H](O)[C@H](C)O1 | MTT | 75 h | IC50 | 0.27 µM |
